Eight compounds from ChEMBL document CHEMBL2417496, “Novel selective inhibitors of aminopeptidases that generate antigenic peptides” (Bioorg Med Chem Lett, 2013) can be followed below.

For test [1], the target named is T1, Endoplasmic reticulum aminopeptidase 2 (Homo sapiens, UniProt Q6P179). The experiment in a line: Inhibition of recombinant ERAP2 (unknown origin) expressed in baculovirus-infected Hi5 insect cells assessed as L-Arginyl-7-amido-4-methyl coumarin hydrolysis to 7-amido-4-methyl coumarin at 50 uM after 5 to 10 mins by fluorescence assay. The gist of the method:
(§1)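 ERAP2 was made as a recombinant protein in baculovirus-infected Hi5 insect cells and purified by affinity chromatography. Activity was monitored fluorogenically as the rate of R-AMC hydrolysis. Inhibitor was titrated, and inhibition was also examined at 50 μM and across 50–100 μM.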

The target in test [2] is Endoplasmic reticulum aminopeptidase 1 (Homo sapiens) (UniProt Q9NZ08). The test can be described thus: Inhibition of recombinant ERAP1 (unknown origin) expressed in baculovirus-infected Hi5 insect cells assessed as L-Leucine-7-amido-4-methyl coumarin hydrolysis to 7-amido-4-methyl coumarin at 50 uM after 5 to 10 mins by fluorescence assay. The gist of the method:
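ERAP1 was made as a recombinant protein in Hi5 insect cells infected with recombinant baculovirus and affinity-purified to homogeneity. Activity was followed as the kinetics of hydrolysis of the fluorogenic substrate L-AMC. Inhibitor was titrated at increasing amounts, and single-point inhibition was checked at 50 μM.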

For test [3], the target named is T1, Endoplasmic reticulum aminopeptidase 2. The test can be described thus: Inhibition of recombinant ERAP2 (unknown origin) expressed in baculovirus-infected Hi5 insect cells assessed as L-Arginyl-7-amido-4-methyl coumarin hydrolysis to 7-amido-4-methyl coumarin at 50 to 100 uM after 5 to 10 mins by fluorescence assay relative to control. The gist of the method: as §1

The target is the same in test [4]. The experiment in a line: Inhibition of recombinant ERAP2 (unknown origin) expressed in baculovirus-infected Hi5 insect cells assessed as L-Arginyl-7-amido-4-methyl coumarin hydrolysis to 7-amido-4-methyl coumarin after 5 to 10 mins by fluorescence assay.
The target of test [5] is T2, Leucyl-cystinyl aminopeptidase (Homo sapiens, UniProt Q9UIQ6). The test can be described thus: Inhibition of human recombinant IRAP expressed in HeLa cells assessed as L-Leucine-7-amido-4-methyl coumarin hydrolysis to 7-amido-4-methyl coumarin at 50 to 100 uM after 5 to 10 mins by fluorescence assay relative to control. Format: cell-based.
The target of test [6] is T2, Leucyl-cystinyl aminopeptidase. The experiment in a line: Inhibition of human recombinant IRAP expressed in HeLa cells assessed as L-Leucine-7-amido-4-methyl coumarin hydrolysis to 7-amido-4-methyl coumarin after 5 to 10 mins by fluorescence assay. In kind it is cell-based.

Structures are written as SMILES. Active and inactive are the calls of the source. The rule behind the calls is not given here. Some results are limits rather than exact numbers.

Endoplasmic reticulum aminopeptidase 1 (Homo sapiens), sequence (Q9NZ08 whole entry): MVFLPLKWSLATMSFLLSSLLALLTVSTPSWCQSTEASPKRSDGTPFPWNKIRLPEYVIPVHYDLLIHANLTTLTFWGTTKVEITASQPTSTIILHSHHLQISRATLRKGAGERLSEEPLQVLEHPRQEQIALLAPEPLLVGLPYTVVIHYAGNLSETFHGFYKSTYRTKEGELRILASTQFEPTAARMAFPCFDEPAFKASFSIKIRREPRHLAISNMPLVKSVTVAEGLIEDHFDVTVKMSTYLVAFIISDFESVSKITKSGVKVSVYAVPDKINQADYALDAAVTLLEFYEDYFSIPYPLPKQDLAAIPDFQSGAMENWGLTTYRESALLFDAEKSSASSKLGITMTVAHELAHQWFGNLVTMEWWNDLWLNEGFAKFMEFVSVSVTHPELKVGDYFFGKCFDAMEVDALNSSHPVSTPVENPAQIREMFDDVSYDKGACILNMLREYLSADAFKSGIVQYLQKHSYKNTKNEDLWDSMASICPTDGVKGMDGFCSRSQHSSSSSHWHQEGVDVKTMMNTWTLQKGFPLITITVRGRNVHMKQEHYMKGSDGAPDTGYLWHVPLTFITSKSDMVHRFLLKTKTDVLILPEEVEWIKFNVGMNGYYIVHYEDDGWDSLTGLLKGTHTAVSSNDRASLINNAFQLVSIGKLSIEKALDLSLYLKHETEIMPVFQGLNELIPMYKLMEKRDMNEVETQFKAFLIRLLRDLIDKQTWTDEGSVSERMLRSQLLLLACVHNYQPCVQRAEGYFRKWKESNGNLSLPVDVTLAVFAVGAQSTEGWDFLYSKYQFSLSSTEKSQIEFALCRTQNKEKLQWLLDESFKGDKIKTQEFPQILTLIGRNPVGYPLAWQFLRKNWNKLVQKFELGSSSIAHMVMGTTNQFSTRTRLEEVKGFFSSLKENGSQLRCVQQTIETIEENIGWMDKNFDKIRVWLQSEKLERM
T1 sequence (Q6P179 whole entry): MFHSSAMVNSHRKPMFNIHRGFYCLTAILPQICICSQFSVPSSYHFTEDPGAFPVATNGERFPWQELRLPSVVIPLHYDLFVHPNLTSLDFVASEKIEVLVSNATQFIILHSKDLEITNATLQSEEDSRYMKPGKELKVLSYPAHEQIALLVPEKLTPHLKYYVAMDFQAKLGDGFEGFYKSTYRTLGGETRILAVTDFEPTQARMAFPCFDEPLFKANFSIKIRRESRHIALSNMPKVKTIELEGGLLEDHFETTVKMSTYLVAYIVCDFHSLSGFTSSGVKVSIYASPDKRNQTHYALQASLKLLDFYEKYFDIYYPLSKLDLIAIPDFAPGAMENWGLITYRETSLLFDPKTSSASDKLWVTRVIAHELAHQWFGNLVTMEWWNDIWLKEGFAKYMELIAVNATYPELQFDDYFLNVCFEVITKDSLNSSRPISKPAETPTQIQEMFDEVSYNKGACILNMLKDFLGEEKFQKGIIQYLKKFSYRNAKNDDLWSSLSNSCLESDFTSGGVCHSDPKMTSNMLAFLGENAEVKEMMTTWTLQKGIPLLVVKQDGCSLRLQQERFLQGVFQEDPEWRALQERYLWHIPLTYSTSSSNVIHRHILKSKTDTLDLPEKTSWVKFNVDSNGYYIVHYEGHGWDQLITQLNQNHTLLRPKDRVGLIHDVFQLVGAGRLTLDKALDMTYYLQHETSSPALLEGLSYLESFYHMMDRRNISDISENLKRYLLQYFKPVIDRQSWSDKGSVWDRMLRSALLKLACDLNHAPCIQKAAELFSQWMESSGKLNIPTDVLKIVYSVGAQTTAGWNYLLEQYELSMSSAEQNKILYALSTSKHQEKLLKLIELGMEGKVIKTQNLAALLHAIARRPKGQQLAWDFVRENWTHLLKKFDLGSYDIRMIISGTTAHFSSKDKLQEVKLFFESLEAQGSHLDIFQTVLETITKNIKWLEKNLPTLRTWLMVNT
T2 sequence (Q9UIQ6 whole entry): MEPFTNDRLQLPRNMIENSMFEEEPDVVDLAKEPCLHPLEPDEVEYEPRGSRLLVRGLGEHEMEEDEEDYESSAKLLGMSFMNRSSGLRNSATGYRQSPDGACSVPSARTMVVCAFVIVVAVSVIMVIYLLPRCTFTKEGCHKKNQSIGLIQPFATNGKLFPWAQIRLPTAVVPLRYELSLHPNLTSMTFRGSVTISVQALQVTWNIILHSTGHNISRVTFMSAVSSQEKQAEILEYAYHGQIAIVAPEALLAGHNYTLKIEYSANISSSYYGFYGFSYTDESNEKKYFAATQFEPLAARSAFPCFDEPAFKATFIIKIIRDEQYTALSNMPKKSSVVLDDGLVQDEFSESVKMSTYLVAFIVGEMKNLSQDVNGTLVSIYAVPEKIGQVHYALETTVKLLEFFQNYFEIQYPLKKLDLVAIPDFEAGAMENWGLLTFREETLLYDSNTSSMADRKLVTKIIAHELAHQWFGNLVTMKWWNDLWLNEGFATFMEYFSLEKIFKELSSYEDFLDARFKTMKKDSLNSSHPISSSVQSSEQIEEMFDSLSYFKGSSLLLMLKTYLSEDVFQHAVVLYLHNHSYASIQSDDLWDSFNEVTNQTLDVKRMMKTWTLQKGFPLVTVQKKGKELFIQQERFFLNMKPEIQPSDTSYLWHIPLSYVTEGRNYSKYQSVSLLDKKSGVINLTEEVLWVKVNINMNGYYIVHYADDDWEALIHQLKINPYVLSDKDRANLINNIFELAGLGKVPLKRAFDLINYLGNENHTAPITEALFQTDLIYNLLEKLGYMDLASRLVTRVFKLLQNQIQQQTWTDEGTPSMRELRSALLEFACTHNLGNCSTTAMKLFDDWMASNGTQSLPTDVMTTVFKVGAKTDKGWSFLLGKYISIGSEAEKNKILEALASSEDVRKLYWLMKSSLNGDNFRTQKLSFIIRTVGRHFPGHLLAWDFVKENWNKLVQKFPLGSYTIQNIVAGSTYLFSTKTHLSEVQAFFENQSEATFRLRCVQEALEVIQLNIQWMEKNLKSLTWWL

With `COC(=O)[C@H](CCCNC(=N)N)NC(=O)c1ccc(N)c(NC(=O)[C@@H](N)CCc2ccccc2)c1`, the inhibition result in test [1] and in test [2] was “inactive” each time.
On to `Nc1ccc(C(=O)N[C@@H](Cc2c[nH]c3ccccc23)C(=O)OCc2ccccc2)cc1NC(=O)[C@@H](N)CCc1ccccc1`, for which the inhibition – broadly, how much of the control response was suppressed – in test [2] was “inactive”.
For the compound `COC(=O)c1ccc(N)c(NC(=O)[C@@H](N)CCc2ccccc2)c1`, the inhibition in test [3] was less than 20%. Moreover, in test [2], the inhibition result was “inactive”. The IC50 (as a rule, the concentration needed to halve the response being measured) in test [4] was more than 100 µM.
In the case of `CC(C)[C@H](NC(=O)c1ccc(N)c(NC(=O)[C@@H](N)CCc2ccccc2)c1)C(=O)O`, the inhibition in test [5] was less than 20%. The inhibition entry in test [1] and in test [2] was “inactive” in each case. Besides, in test [6], the IC50 is more than 100 µM.
On to `COC(=O)[C@@H](NC(=O)c1ccc(N)c(NC(=O)[C@@H](N)CCc2ccccc2)c1)[C@@H](C)O`, for which the inhibition entry in test [1] and in test [2] was “inactive” throughout.
As for `COC(=O)[C@H](Cc1ccc(O)cc1)NC(=O)c1ccc(N)c(NC(=O)[C@@H](N)CCc2ccccc2)c1`, the inhibition in test [3] is less than 20%. In test [4], the IC50 was more than 100 µM.
Consider `Nc1ccc(C(=O)O)cc1NC(=O)[C@@H](N)CCc1ccccc1`, for which the inhibition in test [5] and in test [3] was less than 20% each time. In addition, the inhibition entry in test [2] was “inactive”. Moreover, the IC50 in test [6] and in test [4] was more than 100 µM in each case.
On to `COC(=O)[C@H](C)NC(=O)c1ccc(N)c(NC(=O)[C@@H](N)CCc2ccccc2)c1`, for which the inhibition result in test [1] and in test [2] was “inactive” throughout.
